pIC50: −log10 of the molar value.

Assay [1] in a line: Antiinflammatory activity in human neutrophils assessed as inhibition of fMLP/cytochalasin B-induced superoxide radical anion generation. The assay is classed as functional, cell-based. Particulars: Neutrophil. The method, boiled down:
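Neutrophils from healthy adult donors were isolated by dextran sedimentation, Ficoll Hypaque centrifugation and hypotonic RBC lysis, then kept in Ca2+-free HBSS pH 7.4 at 4 °C. Cells with 0.5 mg/mL ferricytochrome c and 1 mM Ca2+ were equilibrated 2 min at 37 °C and given compound for 5 min. CB 1 µg/mL was added 3 min before 100 nM fMLP (10 min). SOD-inhibitable A550 was read continuously.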

Assay [2] in a line: Antiinflammatory activity in human neutrophils assessed as inhibition of fMLP/Cytochalasin B-induced elastase release. Particulars: Neutrophil. The assay is classed as functional, cell-based. The method, boiled down:
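Elastase release (azurophilic degranulation) was measured in donor neutrophils (6 × 10^5/mL) with MeO-Suc-Ala-Ala-Pro-Val-p-nitroanilide substrate at 100 µM. Cells were equilibrated 2 min at 37 °C, then pretreated with compound for 5 min. Stimulation was with fMLP 100 nM plus cytochalasin B 0.5 µg/mL, and A405 was monitored continuously. IC50 came from concentration-dependent inhibition.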

On to `COc1cc([C@@H]2OC[C@@H]3[C@H]2CO[C@H]3c2cc(OC)c(O)c(OC)c2)cc(OC)c1O`, for which the pIC50 (commonly the IC50 on a negative log10 scale, so that one unit is a factor of ten) in assay [1] was 4.40; in assay [2], below 4.30.

With `CC[C@@H]1OC(=O)c2c1cc(OC)c(OC)c2O`, the values for the pIC50 in assay [1] and in assay [2] were 4.86 and below 4.30, respectively. As to `CC[C@@H]1OC(=O)c2c1cc(OC)c(OC)c2OC`, the pIC50 in assay [1] is 4.75; in assay [2] it was below 4.30. On the same counts, the results for `C/C=C1\OC(=O)c2c1ccc(OC)c2O` are 4.34 and 4.41. `CC[C@H]1OC(=O)c2c1ccc(OC)c2O`: the figures for the negative logarithm of the IC50 (pIC50) in assay [1] and in assay [2] were 4.67 and below 4.30, respectively. On the same counts, the results for `CC[C@@H]1OC(=O)c2c1ccc(OC)c2O` are 4.53 and below 4.30. On the same counts, the results for `C/C=C1\OC(=O)c2c1ccc(OC)c2OC` are below 4.30 and 4.47. For the compound `c1ccc2c(c1)[I+]c1ccccc1-2` [DIPHENYLENEIODONIUM], the pIC50 in assay [1] is 5.77.

As for `COc1cc2ccc(=O)oc2c(OC)c1OC` [FRAXIDIN METHYL ETHER], the results for the pIC50 in assay [1] and in assay [2] were 4.31 and below 4.30, respectively. As for `O=S(=O)(F)Cc1ccccc1` [PHENYLMETHYLSULFONYLFLUORIDE], in assay [2], the negative logarithm of the IC50 (pIC50) was 3.69. Regarding `COc1cc2ccc(=O)oc2cc1OC` [SCOPARONE], the negative-log IC50 (pIC50) in assay [1] is 4.38; in assay [2] it was below 4.30.

These data come from ChEMBL document CHEMBL1140168, “Phthalides from Pittosporum illicioides var. illicioides with inhibitory activity on superoxide generation and elastase release by neutrophils” (J Nat Prod, 2008).
